Yeast superoxide: lowers age-related superoxide in aged yeast cells; S. cerevisiae aged cells, superoxide DHE fluorescence; hits give low values; superoxide response (% of plate mean), % at 10 µM; hit rate 0.18% among 330,000; AID 2690;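 active = superoxide response under a set limit, about three screen SD below normal, cut at about 65% in these data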;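 note: yeast aged for seven days with compound at 30 °C before DHE staining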
SMARCA2 act: activators of SMARCA2 function | activation, % at 9.1 µM | hit rate 1% among 370,000 | MG213 cells, MMTV-luciferase reporter, dexamethasone, overnight | AID 652017; in the data active = activation above about 7.8%
SR-BI HDL uptake: blocks mouse SR-BI lipid uptake from DiI-HDL | hit rate 0.96% among 320,000 | ldlA[mSR-BI] CHO cells, DiI-HDL uptake fluorescence, 3 h | Q61009 | inhibition, % at 12.5 µM | AID 488896;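 active = mean replicate inhibition of at least 70% and a set share of replicates each scoring 70 or more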
SR-BI DiI-HDL act: activators of SR-BI mediated HDL lipid uptake; CHO ldlA[mSR-BI] cells, DiI-HDL uptake fluorescence, 3 h; 100 = double the neutral-control signal; activation, % at 12.5 µM; hit rate 0.096% among 320,000; AID 504775;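 active = mean replicate activation of at least 60% and every replicate at or above 60%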
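system = CHO ldlA[mSR-BI] cells, LDL receptor-null, SR-BI overexpressing | medium = Ham's F12 with 0.5% BSA, HEPES 25 mM, pH 7.4 | probe or stimulus = DiI-HDL 10 µg/mL | compound dosing = single-point compound dose | incubation = compound exposure 3 h, 37 °C | technique = DiI fluorescence, bottom read | read-out = cell-associated DiI fluorescence as measure of HDL uptake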
AHR activator: human AHR activation. hit rate 2.5% among 320,000. AHR-responsive luciferase reporter cells, luminescence. P35869. activation, % at 5 µM. AID 2796; in the data active = activation above about 47%
Target sequence (P35869 whole entry, looked up): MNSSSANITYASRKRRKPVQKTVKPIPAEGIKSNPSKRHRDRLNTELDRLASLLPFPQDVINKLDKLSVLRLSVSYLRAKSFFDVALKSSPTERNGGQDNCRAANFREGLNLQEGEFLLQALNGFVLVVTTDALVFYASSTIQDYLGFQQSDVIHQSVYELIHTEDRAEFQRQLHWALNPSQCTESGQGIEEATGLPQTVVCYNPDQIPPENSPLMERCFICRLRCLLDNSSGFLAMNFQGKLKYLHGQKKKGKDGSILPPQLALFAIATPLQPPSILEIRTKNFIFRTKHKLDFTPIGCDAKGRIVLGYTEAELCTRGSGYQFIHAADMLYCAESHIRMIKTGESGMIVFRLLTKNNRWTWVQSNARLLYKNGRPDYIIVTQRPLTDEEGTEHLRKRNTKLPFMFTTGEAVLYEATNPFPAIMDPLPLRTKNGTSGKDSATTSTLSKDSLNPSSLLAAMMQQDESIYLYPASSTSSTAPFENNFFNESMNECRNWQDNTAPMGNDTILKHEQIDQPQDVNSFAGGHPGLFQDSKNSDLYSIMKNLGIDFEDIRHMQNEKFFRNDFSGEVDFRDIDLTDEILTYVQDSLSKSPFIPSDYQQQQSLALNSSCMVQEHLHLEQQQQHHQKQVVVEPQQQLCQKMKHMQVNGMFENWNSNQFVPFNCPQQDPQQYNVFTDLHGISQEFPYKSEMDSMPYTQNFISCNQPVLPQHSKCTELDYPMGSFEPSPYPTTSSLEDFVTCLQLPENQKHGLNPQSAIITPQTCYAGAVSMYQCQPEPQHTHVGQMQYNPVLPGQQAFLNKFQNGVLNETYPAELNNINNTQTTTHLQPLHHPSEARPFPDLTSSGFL
Lipid droplet: modulators of hepatic lipid droplet formation; AML12 mouse hepatocytes, oleate lipid droplets, BODIPY imaging; inhibition, % at 6.5 µM; hit rate 0.4% among 240,000; AID 1656;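 active = lipid droplet intensity inhibited by at least 50%, with more than 500 cells counted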
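material = mouse AML12 hepatocyte cell line, fixed after treatment | also added = 100 µM oleic acid challenge | doses = compound at 6.5 µM only | schedule = overnight exposure | technique = Image-based BODIPY and DAPI two-channel analysis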
Lipid drop inh: confirmation of inhibitors of hepatic lipid droplet formation; shares compounds with Lipid droplet; AML12 mouse hepatocytes, BODIPY lipid droplet imaging; droplets induced with 100 µM oleic acid; inhibition, % at 5.2 µM; hit rate 65% among 870;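 active = inhibition of lipid droplet metric at least 50%, with more than 300 cells in each of four replicates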
AML12 tox img: AML12 hepatocyte cytotoxicity (counter-screen) | shares compounds with Lipid droplet | AML12 mouse hepatocytes, DAPI nuclear morphology cytotoxicity imaging; hits give high values; cells fed 100 µM oleate overnight | z-score at 5 µM | hit rate 3% among 870 | AID 463200; in the data active = z-score above about 6.3;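 note: compound exposure lasted overnight at 37 °C before fixation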
AML12 tox ATP: confirmation of cytotoxicity in AML12 mouse hepatocytes. shares compounds with Lipid droplet. AML12 mouse hepatocyte viability, ATP luminescence; cells loaded with 100 µM oleic acid. cytotoxicity, % at 50 µM. 530 tested, under 10 active. AID 463219;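 active = cytotoxicity above 50% in each of four replicates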;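 note: compound exposure lasted overnight at 37 °C before the ATP read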
Large screens that a line does not name were inactive (follow-up assays come after a bar, where shown). This is a sample that favours compounds with a hit; in the whole collection about 4.3% have one here.

Cc1ccc(C(=O)OCC(=O)c2ccccc2)cc1	none
Cc1cc(C)n(-c2nc(N(c3ccccc3)c3ccccc3)nc(-n3nc(C)cc3C)n2)n1	Lipid droplet 57 (no result: SMARCA2 act) | Lipid drop inh 69 | AML12 tox img inactive | AML12 tox ATP 93
COC(=O)c1cc(-c2ccc(OC)cc2)nc2nc(SC)[nH]c(=O)c12	Lipid droplet 66.6 (no result: SR-BI HDL uptake, SR-BI DiI-HDL act) | Lipid drop inh inactive | AML12 tox img inactive
CCOC(=O)C1=CCC(c2ccc([N+](=O)[O-])cc2)N(S(=O)(=O)c2ccc(C)cc2)C1 (configuration not stated)	none (no result: Yeast superoxide, SR-BI HDL uptake, SR-BI DiI-HDL act, AHR activator, Lipid droplet)
Cc1ccc(-n2c(SCC(=O)c3ccc(F)cc3)nnc2-c2cccnc2)cc1	none (no result: Yeast superoxide, SR-BI HDL uptake, SR-BI DiI-HDL act, AHR activator, Lipid droplet)
CCCCNC(=O)NS(=O)(=O)c1ccc(NC(=O)CSc2nnc(-c3ccc(Cl)cc3)n2N)cc1	none (no result: Yeast superoxide, SR-BI HDL uptake, SR-BI DiI-HDL act, AHR activator, Lipid droplet)
Cc1ccc(-n2cnc3cc(NCc4cccs4)ccc32)cc1	none
C/C(=C\c1cccc(Cl)c1Cl)C(=O)c1c(C)cc(C)[nH]c1=O	Lipid droplet 52.2 | Lipid drop inh inactive | AML12 tox img inactive
Cc1ccc(-c2cc(C(=O)NC3=NCCS3)c3cc(Br)ccc3n2)o1	Lipid droplet 107 (no result: SMARCA2 act, SR-BI HDL uptake, SR-BI DiI-HDL act) | Lipid drop inh inactive | AML12 tox img inactive
COc1ccc(-c2nc(NC(=O)Cn3ccc(C(F)(F)F)n3)sc2C)cc1	Lipid droplet 67.8 | Lipid drop inh 103.9 | AML12 tox img inactive | AML12 tox ATP inactive
COc1ccccc1N1CCN(C(=O)COc2ccc(S(=O)(=O)NC(C)(C)C)cc2)CC1	Lipid droplet 64.1 (no result: SMARCA2 act, SR-BI HDL uptake, SR-BI DiI-HDL act) | Lipid drop inh 85.3 | AML12 tox img inactive
COc1ccccc1NC(=O)/C(C#N)=C/c1ccc(OCCN2CCOCC2)c(OC)c1	SR-BI HDL uptake inconclusive (no result: SMARCA2 act)
COc1ccc(NC(=O)Nc2cnccn2)c(OC)c1	none (no result: SR-BI DiI-HDL act)
CC1CCCN(C2=C(NS(=O)(=O)c3ccc(Br)cc3)C(=O)c3ccccc3C2=O)C1 (configuration not stated)	Lipid droplet 50 | Lipid drop inh 112 | AML12 tox img inactive | AML12 tox ATP inactive
COc1cccc(N=CC=C2OC(C)(C)C(C)(C)O2)c1	Lipid droplet 65.8 | Lipid drop inh inactive | AML12 tox img inactive
O=C(Cn1nnc(-c2ccc([N+](=O)[O-])cc2)n1)NNC(=O)c1ccccc1	Lipid droplet 59.2 (no result: SMARCA2 act) | Lipid drop inh inactive | AML12 tox img inactive
CCOc1cccc(C=NNC(=O)C(=O)Nc2cccc(C(F)(F)F)c2)c1O	none (no result: Yeast superoxide, SR-BI HDL uptake, SR-BI DiI-HDL act, AHR activator, Lipid droplet)
COC(=O)Nc1c(-c2ccccc2)nc2ccc(Cl)cn12	none
Cn1c(-c2ccc(Br)o2)nc2ccccc21	none (no result: Lipid droplet)
Cc1cccc(Oc2ccc(Cl)cc2N)c1	Lipid droplet 58 | Lipid drop inh inactive | AML12 tox img inactive
COC(=O)c1cn(NC(=O)c2ccc([N+](=O)[O-])cc2Cl)c(=O)c2ccccc12	Lipid droplet 50.5 | Lipid drop inh inactive | AML12 tox img inactive
O=C(Nc1ccc(-c2csc(Nc3ccc(Cl)cc3)n2)cc1)c1cccc(C(F)(F)F)c1	Lipid droplet 72 (no result: SR-BI HDL uptake, SR-BI DiI-HDL act) | Lipid drop inh 100 | AML12 tox img inactive | AML12 tox ATP inactive
NC(=O)CC(NC(=O)Cc1cccc2ccccc12)c1ccc(N2CCN(c3ccc(F)cc3)CC2)c([N+](=O)[O-])c1 (configuration not stated)	Lipid droplet 53.1 | Lipid drop inh inactive | AML12 tox img inactive
COc1ccc(CC(=O)Nc2oc(-c3ccccc3)c(-c3ccccc3)c2C#N)cc1OC	Lipid droplet 97 | Lipid drop inh 110 | AML12 tox img inactive | AML12 tox ATP inactive
O=C(/C=C/c1ccco1)c1cccnc1	none (no result: Lipid droplet)
COc1ccc(C2Nc3ccccc3C(=O)N2Cc2ccco2)cc1CN1C(=O)c2ccccc2C1=O (configuration not stated)	none
CCOc1cc2c3c(c1)C1(C(=O)N3C(C)(C)C=C2C)C(C#N)=C(N)Oc2cc(O)ccc21 (configuration not stated)	none (no result: SR-BI HDL uptake, SR-BI DiI-HDL act)
COc1ccccc1NC(=O)C1CCN(C(=O)NCc2ccccc2)CC1	Lipid droplet 50.6 | Lipid drop inh 80.3 | AML12 tox img inactive | AML12 tox ATP inactive
CC/C(=N/Nc1ccccc1Cl)c1cnnc(-c2ccccc2)n1	Lipid droplet 55.7 | Lipid drop inh 75.4 | AML12 tox img inactive | AML12 tox ATP inactive
CN(c1ccc(NC(=O)Cc2cn(C)c3ccccc23)cc1)c1ccccn1	none (no result: Yeast superoxide, SR-BI HDL uptake, SR-BI DiI-HDL act, AHR activator, Lipid droplet)
COc1cccc(N(C)C(=O)[C@@H](C)[C@@H](O)c2ccc(Cl)cc2)c1	none (no result: Yeast superoxide, SR-BI HDL uptake, SR-BI DiI-HDL act, AHR activator, Lipid droplet)
Cn1c(CNc2ccc(O)cc2)nc2ccccc21	none
Cc1ccc(OC(=O)N(C)C[C@H]2OCc3cn(nn3)CCCC(=O)N([C@@H](C)CO)C[C@@H]2C)cc1	none (no result: Yeast superoxide, SR-BI HDL uptake, SR-BI DiI-HDL act, AHR activator, Lipid droplet)
Cc1noc(C)c1S(=O)(=O)N1CCCc2nc(-c3ccc(F)cc3)ccc21	none (no result: Yeast superoxide, SR-BI HDL uptake, SR-BI DiI-HDL act, AHR activator, Lipid droplet)
COc1ccc(-c2c/c(=N\c3nc(-c4ccccc4)c(C)s3)c3ccccc3o2)cc1O	SR-BI HDL uptake 80.2, Lipid droplet 57.6 | Lipid drop inh inactive | AML12 tox img 22.8
CCC(C)C(=O)OC1CCC=C2C=CC(C)C(CCC3CC(O)CC(=O)O3)C21 (configuration not stated)	none (no result: Yeast superoxide, AHR activator, Lipid droplet)
CCN(CC)C(=O)CC[C@@H]1CC[C@]2(CCCN(C(=O)c3cccnc3)C2)O1	none (no result: Yeast superoxide, SR-BI HDL uptake, SR-BI DiI-HDL act, AHR activator, Lipid droplet)
CCOC(=O)c1c(C)[nH]c(N=Nc2ccccc2C)c1C	Lipid droplet 68.5 | Lipid drop inh 105.6 | AML12 tox img inactive | AML12 tox ATP inactive
CC(C)(C)c1ccc(-c2csc(NNC3=NCCCCC3)n2)cc1	Lipid droplet 60 | Lipid drop inh 100 | AML12 tox img inactive | AML12 tox ATP inactive
Cc1ccccc1C(=O)NC1CCN(Cc2nnnn2C2CCCC2)CC1	Lipid droplet 63 | Lipid drop inh inactive | AML12 tox img inactive
COc1ccc(NC(=O)COC(=O)/C=C/C(=O)OCC(=O)Nc2ccc(OC)c(Cl)c2)cc1Cl	Lipid droplet 63 | Lipid drop inh inactive | AML12 tox img inactive
Cc1nc2nc(-c3ccco3)nn2c(C)c1Cl	none

Screening data deposited in PubChem by several laboratories.
